Data set [1] deals with TK-10. The data set can be described thus: Antiproliferative activity against human TK-10 cells assessed as reduction in cell growth upto 10 uM measured after 6 days by propidium iodide staining based analysis. Format: functional. Particulars: time 6.0 day. The essentials: (§1)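 ATCC-sourced lines grown without antibiotics; 1,000 cells/well in 1% FBS medium, refed ±drug on days 1 and 4 over a 6-day course. On day 7, propidium iodide (10 μg/mL in D-PBS) read after 30 min for nonviable cells, plate frozen at -80°C 2 h, thawed and reread; proliferative index = postfreeze minus prefreeze signal.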

For data set [2], the system named is K562. In words: Antiproliferative activity against human K562 cells assessed as reduction in cell growth upto 10 uM measured after 6 days by propidium iodide staining based analysis. The data set is classed as functional. Particulars: time 6.0 day. In outline:
as §1

In data set [3] the target is Mitogen-activated protein kinase 12 (Homo sapiens) (UniProt P53778). The data set can be described thus: Inhibition of SAPK3 (unknown origin) at 1 micromol/L relative to control. Conditions: dose 1.0 µmol/L. In outline: (§2)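 Commercial kinase profiler panel run to the provider's protocol, with the compound tested at 1 µmol/L. Activity is expressed as percent of kinase activity without compound.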
Sequence of Mitogen-activated protein kinase 12 (Homo sapiens) (P53778 whole entry): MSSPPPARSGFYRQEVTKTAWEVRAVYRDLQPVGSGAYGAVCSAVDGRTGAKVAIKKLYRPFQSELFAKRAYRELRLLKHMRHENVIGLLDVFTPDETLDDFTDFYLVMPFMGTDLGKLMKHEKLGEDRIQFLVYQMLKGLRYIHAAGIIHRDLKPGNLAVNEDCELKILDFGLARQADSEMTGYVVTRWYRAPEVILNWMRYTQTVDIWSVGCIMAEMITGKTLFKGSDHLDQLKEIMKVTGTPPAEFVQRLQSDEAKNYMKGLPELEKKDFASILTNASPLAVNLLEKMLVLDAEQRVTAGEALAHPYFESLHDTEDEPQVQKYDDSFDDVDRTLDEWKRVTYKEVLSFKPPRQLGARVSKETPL

Data set [4] relates to HCT-116. In words: Induction of apoptosis in human HCT-116 cells assessed as increase in apoptotic cells incubated for 72 hrs by TUNEL staining based analysis (reference value: 2%). The data set is classed as functional. Conditions: dose 4 µmol/L, at 4 µM.
Data set [5] deals with HCT-116. The data set can be described thus: Inhibition of ERK in human HCT-116 cells at 1 micromol/L measured upto 4 hrs by Western blotting analysis. Format: cell-based. Conditions: dose 1.0 µmol/L. The essentials:
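Cultured tumor cells treated with 1 μmol/L drug; lysates in cell extraction buffer with protease inhibitors, western blotted with phospho-specific antibodies (pGSK3β Ser9, pAKT Thr308, phospho-ERK) alongside total GSK3β/AKT.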
A general note: In western blotting, separated proteins are transferred to a membrane and probed.

The target in data set [6] is RAC-alpha serine/threonine-protein kinase (Homo sapiens) (UniProt P31749). The data set can be described thus: Inhibition of PKBalpha (unknown origin) at 1 micromol/L relative to control. Conditions: dose 1.0 µmol/L. The essentials:
as §2

Data set [7] deals with DU-145. In words: Antiproliferative activity against human DU-145 cells assessed as reduction in cell growth upto 10 uM measured after 6 days by propidium iodide staining based analysis. Conditions: time 6.0 day. Format: functional. The essentials:
as §1

Data set [8] has as its system HCT-116. The data set can be described thus: Antitumor activity against human HCT-116 cells xenografted in athymic nude mouse assessed as reduction in GSK3beta phosphorylation at serine 9 residue at 75 mg/kg, po administered twice daily measured after 2 hrs by ELISA method relative to control. Details: scale not given: the % may be the effect or the level left. The data set is classed as functional. In outline:
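HCT116-bearing nude mice, 75 mg/kg by gavage; tumors and PBMCs harvested 0.5, 2, 4, 8 h post-dose, n = 5 per time point. PBMCs from five mice pooled via CPT tube. Lysates assayed by pGSK3β Ser9 immunometric ELISA (tumor 400–600 μg, PBMC 50–100 μg protein/well); percent of vehicle control, Dunnett/ANOVA.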
Background: In xenograft studies the graft and the host belong to different species.

In data set [9] the target is Mitogen-activated protein kinase 13 (Homo sapiens) (UniProt O15264). In words: Inhibition of SAPK4 (unknown origin) at 1 micromol/L relative to control. Particulars: dose 1.0 µmol/L. The essentials:
as §2

Data set [10] in a line: Plasma concentration in athymic nude mouse xenografted with human HCT-116 cells at 75 mg/kg, po administered twice daily measured after 30 mins by LC-MS analysis. Format: ADME, organism-based. The essentials:
(§3)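 Female athymic nude mice, 6–8 weeks old, received 5 million HCT116 cells s.c. in the flank in 1:1 serum-free medium and matrigel (n = 9 per group). Dosing began at a group mean tumor volume of 100 mm³: 75 mg/kg twice daily by gavage, suspended in 10% acacia in water. Plasma was taken on days 1 and 21 at 0.5–12 h post-dose and measured by LC-MS/MS.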

Data set [11] deals with ACHN. In words: Antiproliferative activity against human ACHN cells assessed as reduction in cell growth upto 10 uM measured after 6 days by propidium iodide staining based analysis. Format: functional. Particulars: time 6.0 day. The essentials:
as §1

The test system of data set [12] is HCT-116. The data set can be described thus: Inhibition of ribosomal protein S6 phosphorylation at serine 240/244 residue in human HCT-116 cells at 1 micromol/L upto 4 hrs by Western blotting analysis. The data set is classed as cell-based. Particulars: dose 1.0 µmol/L. The essentials: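 HCT116 cells from ATCC were grown in FBS-containing medium without antibiotics. They were lysed in cell extraction buffer with protease inhibitor cocktails, and protein was measured by DC assay. Western blotting used phospho-S6 Ser240/244 and total S6 ribosomal protein antibodies.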

Data set [13] has as its system U-87 MG. In words: Induction of apoptosis in human U-87 MG cells assessed as increase in oligonucleosomal fragmentation at 1 to 4 micromol/L incubated for 48 hrs by ELISA method. The data set is classed as functional, cell-based. Particulars: U-87MG ATCC, dose 1-4 µmol/L. In outline:
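Oligonucleosomal fragmentation by Cell Death Detection ELISA-plus; 5,000 cells/well in 1% FBS medium, treated 48 h (range studied 0.1–10 μmol/L); absorbance normalized to control-treated cells to give nucleosomal enrichment factor.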
(ELISA stands for enzyme-linked immunosorbent assay.)

Data set [14] addresses Protein kinase C epsilon type (Homo sapiens, UniProt Q02156). In words: Inhibition of recombinant human PKCepsilon using myelin basic protein as substrate incubated for 60 mins in presence of […] and ATP by microbeta scintillation counter analysis. The essentials: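 Recombinant human PKCε at 719 pmol/L. Myelin basic protein substrate at 0.25 mg/mL. 30 µmol/L ATP plus 32P-ATP. Started with enzyme, 60 min at room temperature, H3PO4 quench. Phosphocellulose filter capture, scintillation counting. 10-point series 1–2,000 nmol/L. IC50 from three-variable logistic fit.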

Data set [15] concerns the target Platelet-derived growth factor receptor alpha (Homo sapiens) (UniProt P16234). The data set can be described thus: Inhibition of PDGFRalpha (unknown origin) at 1 micromol/L relative to control. Conditions: dose 1.0 µmol/L. The essentials: as §2
The subject of data set [16] is PC-3. In words: Antiproliferative activity against human PC-3 cells assessed as reduction in cell growth upto 10 uM measured after 6 days by propidium iodide staining based analysis. Particulars: time 6.0 day. The data set is classed as functional. The essentials: as §1
Data set [17] deals with Protein kinase C epsilon type (Homo sapiens) (UniProt Q02156). The data set can be described thus: Inhibition of PKCepsilon (unknown origin) at 1 micromol/L relative to control. Particulars: dose 1.0 µmol/L. The essentials:
as §2

Data set [18] deals with RAC-beta serine/threonine-protein kinase (Homo sapiens) (UniProt P31751). The data set can be described thus: Inhibition of PKBbeta (unknown origin) at 1 micromol/L relative to control. Particulars: dose 1.0 µmol/L. In outline: as §2
Sequence of RAC-beta serine/threonine-protein kinase (Homo sapiens) (P31751 whole entry): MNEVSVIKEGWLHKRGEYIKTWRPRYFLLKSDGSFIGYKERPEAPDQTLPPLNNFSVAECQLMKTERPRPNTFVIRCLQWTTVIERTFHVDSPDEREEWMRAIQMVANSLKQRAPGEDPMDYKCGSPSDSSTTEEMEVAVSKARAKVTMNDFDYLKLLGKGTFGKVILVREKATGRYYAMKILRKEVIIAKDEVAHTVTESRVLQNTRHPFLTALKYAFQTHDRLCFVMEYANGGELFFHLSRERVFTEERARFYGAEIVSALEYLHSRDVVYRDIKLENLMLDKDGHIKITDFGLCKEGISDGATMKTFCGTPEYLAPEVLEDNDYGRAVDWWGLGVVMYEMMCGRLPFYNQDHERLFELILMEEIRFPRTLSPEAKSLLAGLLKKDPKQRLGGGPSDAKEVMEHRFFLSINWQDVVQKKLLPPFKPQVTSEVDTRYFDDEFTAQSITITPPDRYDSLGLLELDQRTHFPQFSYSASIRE
Data set [19] relates to HCT-116. The data set can be described thus: Antitumor activity against human HCT-116 cells xenografted in athymic nude mouse assessed as reduction in tumor growth at 75 mg/kg, po administered twice daily measured after 21 days. Format: functional, organism-based. Conditions: time 21.0 day. In outline:
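Female athymic nude mice, 6–8 weeks, 5 million cells s.c. flank in 1:1 serum-free medium/matrigel; at group mean 100 mm³, 75 mg/kg by gavage twice daily in 10% acacia for 21 days, n = 9/group, vehicle controls; caliper volume A²×B×0.536; two-way repeated measures analysis.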

Data set [20] has as its system Malme-3M. The data set can be described thus: Antiproliferative activity against human Malme-3M cells assessed as reduction in cell growth upto 10 uM measured after 6 days by propidium iodide staining based analysis. Format: functional. Particulars: time 6.0 day. The essentials:
as §1

A short description of data set [21]: Antitumor activity against human HCT116 cells implanted in athymic nude mouse assessed as reduction in GSK3beta phosphorylation at serine 9 residue at 75 mg/kg, po administered twice daily measured after 2 to 4 hrs by ELISA method relative to control. Particulars: time 2-4 hrs. On the set-up: scale not given: the % may be the effect or the level left.
A short description of data set [22]: Plasma concentration in athymic nude mouse xenografted with human HCT-116 cells at 75 mg/kg, po administered twice daily measured after 1 hr by LC-MS analysis. Format: ADME, organism-based. In outline: as §3
Data set [23] can be described thus: Plasma concentration in athymic nude mouse xenografted with human HCT-116 cells at 75 mg/kg, po administered twice daily measured after 2 hrs by LC-MS analysis. The data set is classed as ADME, organism-based. In outline:
as §3

For data set [24], the system named is NCI-H460. In words: Antiproliferative activity against human NCI-H460 cells assessed as reduction in cell growth upto 10 uM measured after 6 days by propidium iodide staining based analysis. The data set is classed as functional. Particulars: time 6.0 day. In outline: as §1

Calls of active or inactive are those of the source. The calls are words filed in the database; no cut-off is given here. Where only a bound is given, the exact number is not on record here.

Sequence of Mitogen-activated protein kinase 13 (Homo sapiens) (O15264 whole entry): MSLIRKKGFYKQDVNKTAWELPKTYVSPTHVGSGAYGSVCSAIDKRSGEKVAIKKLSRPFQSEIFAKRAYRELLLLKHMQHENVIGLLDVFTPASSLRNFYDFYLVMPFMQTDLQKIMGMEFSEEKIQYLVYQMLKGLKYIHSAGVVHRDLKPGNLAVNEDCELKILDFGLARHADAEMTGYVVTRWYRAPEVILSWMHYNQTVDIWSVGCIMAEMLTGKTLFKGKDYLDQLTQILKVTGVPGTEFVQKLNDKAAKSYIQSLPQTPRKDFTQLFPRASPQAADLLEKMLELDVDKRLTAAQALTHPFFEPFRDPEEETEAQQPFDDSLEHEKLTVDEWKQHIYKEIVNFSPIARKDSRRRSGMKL
Sequence of Platelet-derived growth factor receptor alpha (Homo sapiens) (P16234 whole entry): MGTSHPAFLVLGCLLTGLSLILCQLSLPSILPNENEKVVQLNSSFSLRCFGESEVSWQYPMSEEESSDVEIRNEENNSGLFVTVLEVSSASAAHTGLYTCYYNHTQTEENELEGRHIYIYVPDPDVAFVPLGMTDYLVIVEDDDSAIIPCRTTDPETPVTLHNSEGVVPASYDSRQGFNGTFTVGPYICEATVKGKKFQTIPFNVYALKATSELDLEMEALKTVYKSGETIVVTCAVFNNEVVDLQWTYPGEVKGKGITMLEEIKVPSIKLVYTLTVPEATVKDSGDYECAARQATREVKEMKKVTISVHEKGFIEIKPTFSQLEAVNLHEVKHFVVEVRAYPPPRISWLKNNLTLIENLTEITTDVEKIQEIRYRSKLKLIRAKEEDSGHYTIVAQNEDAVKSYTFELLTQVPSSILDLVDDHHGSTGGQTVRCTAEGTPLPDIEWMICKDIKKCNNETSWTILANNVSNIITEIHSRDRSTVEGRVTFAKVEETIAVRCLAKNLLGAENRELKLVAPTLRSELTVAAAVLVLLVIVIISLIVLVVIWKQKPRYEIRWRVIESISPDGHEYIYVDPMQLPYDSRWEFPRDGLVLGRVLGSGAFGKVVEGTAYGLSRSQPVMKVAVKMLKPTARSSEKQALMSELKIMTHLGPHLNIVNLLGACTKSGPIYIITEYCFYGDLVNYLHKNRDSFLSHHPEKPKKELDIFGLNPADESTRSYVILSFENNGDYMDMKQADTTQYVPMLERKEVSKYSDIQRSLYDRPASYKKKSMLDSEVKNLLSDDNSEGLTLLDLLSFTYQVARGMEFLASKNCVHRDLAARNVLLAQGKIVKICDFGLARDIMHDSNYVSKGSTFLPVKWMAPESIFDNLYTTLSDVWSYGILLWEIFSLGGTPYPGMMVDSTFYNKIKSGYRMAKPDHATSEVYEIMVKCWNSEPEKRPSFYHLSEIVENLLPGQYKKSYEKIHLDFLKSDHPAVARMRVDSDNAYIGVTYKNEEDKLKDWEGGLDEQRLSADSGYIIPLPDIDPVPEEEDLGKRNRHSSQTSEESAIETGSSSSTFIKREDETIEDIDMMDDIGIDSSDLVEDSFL
Sequence of Protein kinase C epsilon type (Q02156 whole entry): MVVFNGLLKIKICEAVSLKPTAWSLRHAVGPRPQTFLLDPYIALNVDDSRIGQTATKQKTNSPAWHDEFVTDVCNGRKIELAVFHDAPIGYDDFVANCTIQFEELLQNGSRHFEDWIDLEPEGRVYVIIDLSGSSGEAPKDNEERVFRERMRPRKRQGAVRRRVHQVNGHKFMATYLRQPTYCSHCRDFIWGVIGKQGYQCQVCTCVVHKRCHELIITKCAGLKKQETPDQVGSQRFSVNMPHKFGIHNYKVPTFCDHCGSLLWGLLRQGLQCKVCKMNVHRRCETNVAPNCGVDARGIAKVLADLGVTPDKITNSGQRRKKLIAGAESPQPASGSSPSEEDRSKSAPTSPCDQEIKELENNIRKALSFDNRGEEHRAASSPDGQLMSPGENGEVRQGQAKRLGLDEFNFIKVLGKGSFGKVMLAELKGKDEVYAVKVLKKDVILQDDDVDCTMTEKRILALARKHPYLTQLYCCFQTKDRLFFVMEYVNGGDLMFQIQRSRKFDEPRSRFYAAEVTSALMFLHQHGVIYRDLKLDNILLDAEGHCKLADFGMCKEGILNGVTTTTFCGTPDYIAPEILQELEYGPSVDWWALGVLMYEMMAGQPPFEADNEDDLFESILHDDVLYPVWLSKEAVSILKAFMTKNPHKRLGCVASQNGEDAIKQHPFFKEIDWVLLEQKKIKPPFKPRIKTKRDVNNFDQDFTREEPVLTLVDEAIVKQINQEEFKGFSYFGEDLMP
Sequence of Protein kinase C epsilon type (Homo sapiens) (Q02156 whole entry): as above
Sequence of RAC-alpha serine/threonine-protein kinase (Homo sapiens) (P31749 whole entry): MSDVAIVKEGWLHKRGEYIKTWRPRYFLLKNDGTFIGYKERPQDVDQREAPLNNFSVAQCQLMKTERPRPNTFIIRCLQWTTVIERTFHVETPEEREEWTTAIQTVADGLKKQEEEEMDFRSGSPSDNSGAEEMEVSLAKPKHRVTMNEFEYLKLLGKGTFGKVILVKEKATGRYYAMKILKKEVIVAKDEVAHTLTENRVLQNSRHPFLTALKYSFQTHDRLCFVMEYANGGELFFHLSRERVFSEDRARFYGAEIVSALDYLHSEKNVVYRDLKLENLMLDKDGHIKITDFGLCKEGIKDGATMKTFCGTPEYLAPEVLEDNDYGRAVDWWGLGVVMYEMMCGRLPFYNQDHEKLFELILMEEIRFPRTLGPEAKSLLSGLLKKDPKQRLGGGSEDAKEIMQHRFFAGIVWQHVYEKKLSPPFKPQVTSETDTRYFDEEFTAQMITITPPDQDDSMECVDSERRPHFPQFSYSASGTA

Regarding `Cl.Cn1cc(C2=C(c3cn(C4CCN(Cc5ccccn5)CC4)c4ccccc34)C(=O)NC2=O)c2ccccc21` [ENZASTAURIN HYDROCHLORIDE], the outcome in data set [1], in data set [7], in data set [11], in [20] and in data set [24] was inactive. For the same compound, the result in data set [2], in data set [13], in data set [16] and in data set [19] was Active. Further, the % control activity in data set [3] is 88%; in data set [6], 75%; in data set [9], 97%; in [15], 86%; in data set [17], 9%; in data set [18], 100%. Also, the Activity was >50% in data set [4], 80% in data set [8] and >60% in [21]. Also, the inhibition entry in data set [5] is “inactive”. Further, the concentration at 0.5 h in [10] is ~2000 nM. Moreover, the inhibition entry in [12] was “Active”. Besides, the IC50 (in general, the concentration that inhibits the measured activity by half) in [14] amounted to 110 nM. Also, the concentration at 1 h in data set [22] was found to be 3000 nM. In addition, in data set [23], the concentration at 2 h came out at 2000 nM.

The record behind these values is ChEMBL document CHEMBL5715938, “The protein kinase Cbeta-selective inhibitor, Enzastaurin (LY317615.HCl), suppresses signaling through the AKT pathway, induces apoptosis, and suppresses growth of human colon cancer and glioblastoma xenografts” (Cancer Res, 2005).
